Data as given in ChEMBL document CHEMBL1152649, “Synthesis, cytotoxicity and human telomerase inhibition activities of a series of 1,2-heteroannelated anthraquinones and anthra[1,2-d]imidazole-6,11-dione homologues” (2009).

How the values were obtained:
Type in all cases: functional
SNB-75 = assay: Growth inhibition of human SNB75 cells
Method in brief: (§1)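 Assayed in the NCI 60 human cancer cell line panel under the Developmental Therapeutics Program protocol. For each line, dose–response curves were plotted against log10 drug concentration. In the one-dose screen at 10^-5 M, growth was given as percent of untreated control cells, and mean graph midpoint values were averaged.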

HCT-116 = assay: Growth inhibition of human HCT116 cells
Method in brief: (§2)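 NCI 60 cancer cell line screen run per the Developmental Therapeutics Program protocol. Dose–response curves were plotted against log10 drug concentration for each cell line within its subpanel, and mean graph midpoint values were calculated.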

NCI-H226 = assay: Growth inhibition of human NCI-H226 cells; method in brief: as §2
SK-MEL-2 = assay: Growth inhibition of human SK-MEL-2 cells; method in brief: as §1
IGROV-1 [1] = assay: Antiproliferative activity against human IGROV1 cells assessed as cell growth at 10 uM; settings: read-out: Activity
Method in brief: (§3)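 NCI 60 cell line panel, single-dose screen (10^-5 M) run by the developmental therapeutics program protocol. Results are given as growth percent of treated cells relative to untreated control cells for each line.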

NCI-H522 = assay: Growth inhibition of human NCI-H522 cells; method in brief: as §2
MDA-MB-231 = assay: Growth inhibition of human MDA-MB-231 cells; method in brief: as §2
CAKI-1 = assay: Growth inhibition of human Caki1 cells; method in brief: as §2
HOP-92 = assay: Growth inhibition of human HOP92 cells; method in brief: as §2
SF-295 = assay: Growth inhibition of human SF295 cells; method in brief: as §1
UACC-62 = assay: Growth inhibition of human UACC62 cells; method in brief: as §1
OVCAR-5 = assay: Growth inhibition of human OVCAR5 cells; method in brief: as §2
ACHN = assay: Growth inhibition of human ACHN cells; method in brief: as §2
COLO 205 = assay: Growth inhibition of human COLO205 cells; method in brief: as §2
RXF 393 = assay: Antiproliferative activity against human RXF393 cells assessed as cell growth at 10 uM; settings: read-out: Activity; method in brief: as §3
M14 = assay: Growth inhibition of human M14 cells; method in brief: as §2
MDA-MB-435 = assay: Growth inhibition of human MDA-MB-435 cells; method in brief: as §2
HCT-15 = assay: Growth inhibition of human HCT15 cells; method in brief: as §2
NCI-H322M = assay: Growth inhibition of human NCI-H322M cells; method in brief: as §2
NCI/ADR-RES = assay: Growth inhibition of human NCI/ADR-RES cells; method in brief: as §2
SNB-19 = assay: Growth inhibition of human SNB19 cells; method in brief: as §1
MCF7 = assay: Growth inhibition of human MCF7 cells; method in brief: as §2
NCI-H460 = assay: Growth inhibition of human NCI-H460 cells; method in brief: as §2
SN12C = assay: Growth inhibition of human SN12C cells; method in brief: as §1
SF-268 = assay: Growth inhibition of human SF268 cells; method in brief: as §1
HCC 2998 = assay: Growth inhibition of human HCC2998 cells; method in brief: as §2
786-0 = assay: Growth inhibition of human 786-0 cells; method in brief: as §2
DU-145 = assay: Growth inhibition of human DU145 cells; method in brief: as §2
IGROV-1 [2] = assay: Growth inhibition of human IGROV1 cells; method in brief: as §2
HOP-62 = assay: Growth inhibition of human HOP62 cells; method in brief: as §2
HT-29 = assay: Growth inhibition of human HT-29 cells; method in brief: as §2
UO-31 = assay: Growth inhibition of human UO31 cells; method in brief: as §1
KM12 = assay: Growth inhibition of human KM12 cells; method in brief: as §2
UACC-257 = assay: Growth inhibition of human UACC257 cells; method in brief: as §1
OVCAR-8 = assay: Growth inhibition of human OVCAR8 cells; method in brief: as §2
LOX IMVI = assay: Growth inhibition of human LOXIMVI cells; method in brief: as §2
SK-MEL-5 = assay: Growth inhibition of human SK-MEL-5 cells; method in brief: as §1
Malme-3M = assay: Growth inhibition of human MALME-3M cells; method in brief: as §2
BT-549 = assay: Growth inhibition of human BT549 cells; method in brief: as §2
[3] = read-out: LC50 (the source's name)

O=C1c2ccccc2C(=O)c2c1ccc1nsnc21
GI50 (SNB-75): 2.03 µM | TGI (SNB-75): 5.2 µM | CC50 (SNB-75; [3]): 18.6 µM | GI50 (HCT-116): 1.93 µM | TGI (HCT-116): 5.4 µM | CC50 (HCT-116; [3]): > 100 µM | GI50 (NCI-H226): 4.48 µM | TGI (NCI-H226): 21.6 µM | CC50 (NCI-H226; [3]): 63.7 µM | GI50 (SK-MEL-2): 1.68 µM | TGI (SK-MEL-2): 4.22 µM | CC50 (SK-MEL-2; [3]): 22.5 µM | growth at 10 µM (IGROV-1 [1]): -88.3% | GI50 (NCI-H522): 1.66 µM | TGI (NCI-H522): 3.93 µM | CC50 (NCI-H522; [3]): 9.31 µM | GI50 (MDA-MB-231): 1.75 µM | LC50 (concentration killing 50% of cells) (MDA-MB-231): > 100 µM | TGI (MDA-MB-231): 5.9 µM | GI50 (CAKI-1): 1.61 µM | TGI (CAKI-1): 2.96 µM | CC50 (CAKI-1; [3]): 5.44 µM | GI50 (HOP-92): 2.52 µM | TGI (HOP-92): 6.64 µM | CC50 (HOP-92; [3]): > 100 µM | GI50 (SF-295): 1.9 µM | TGI (SF-295): 4.04 µM | CC50 (SF-295; [3]): 8.56 µM | GI50 (UACC-62): 1.45 µM | TGI (UACC-62): 2.9 µM | CC50 (UACC-62; [3]): 5.79 µM | GI50 (OVCAR-5): 1.91 µM | TGI (OVCAR-5): 4.11 µM | CC50 (OVCAR-5; [3]): 8.84 µM | GI50 (ACHN): 1.46 µM | TGI (ACHN): 2.77 µM | CC50 (ACHN; [3]): 5.27 µM | GI50 (COLO 205): 13.4 µM | TGI (COLO 205): 28.9 µM | CC50 (COLO 205; [3]): 62.4 µM | growth at 10 µM (RXF 393): 20.1% | GI50 (M14): 2.15 µM | TGI (M14): 4.85 µM | CC50 (M14; [3]): > 100 µM | GI50 (MDA-MB-435): 1.91 µM | TGI (MDA-MB-435): 3.31 µM | CC50 (MDA-MB-435; [3]): 5.76 µM | GI50 (HCT-15): 1.71 µM | TGI (HCT-15): 3.72 µM | CC50 (HCT-15; [3]): 8.12 µM | GI50 (NCI-H322M): 17.4 µM | TGI (NCI-H322M): 47.8 µM | CC50 (NCI-H322M; [3]): > 100 µM | GI50 (NCI/ADR-RES): 1.86 µM | TGI (NCI/ADR-RES): 12.6 µM | CC50 (NCI/ADR-RES; [3]): > 100 µM | GI50 (SNB-19): 2.28 µM | TGI (SNB-19): 5.82 µM | CC50 (SNB-19; [3]): 26 µM | GI50 (MCF7): 1.53 µM | TGI (MCF7): 3.34 µM | CC50 (MCF7; [3]): 7.29 µM | GI50 (NCI-H460): 3.27 µM | TGI (NCI-H460): 14.3 µM | CC50 (NCI-H460; [3]): 47.3 µM | GI50 (SN12C): 1.33 µM | TGI (SN12C): 3.17 µM | CC50 (SN12C; [3]): 7.56 µM | GI50 (SF-268): 2.17 µM | TGI (SF-268): 5.77 µM | CC50 (SF-268; [3]): 27.7 µM | GI50 (HCC 2998): 16.4 µM | TGI (HCC 2998): 33.1 µM | CC50 (HCC 2998; [3]): 66.6 µM | GI50 (786-0): 6.17 µM | TGI (786-0): 19.3 µM | CC50 (786-0; [3]): 50.4 µM | GI50 (DU-145): 1.67 µM | TGI (DU-145): 3.24 µM | CC50 (DU-145; [3]): 6.27 µM | GI50 (IGROV-1 [2]): 1.36 µM | TGI (IGROV-1 [2]): 2.94 µM | CC50 (IGROV-1 [2]; [3]): 6.35 µM | GI50 (HOP-62): 1.28 µM | TGI (HOP-62): 3.31 µM | CC50 (HOP-62; [3]): 8.53 µM | GI50 (HT-29): 13.4 µM | TGI (HT-29): 50.4 µM | CC50 (HT-29; [3]): > 100 µM | GI50 (UO-31): 1.62 µM | TGI (UO-31): 3.12 µM | CC50 (UO-31; [3]): 6.01 µM | GI50 (KM12): 1.96 µM | TGI (KM12): 5.54 µM | CC50 (KM12; [3]): 59.7 µM | GI50 (UACC-257): 1.74 µM | TGI (UACC-257): 3.51 µM | CC50 (UACC-257; [3]): 7.09 µM | GI50 (OVCAR-8): 1.66 µM | TGI (OVCAR-8): 4.68 µM | CC50 (OVCAR-8; [3]): 59.8 µM | GI50 (LOX IMVI): 0.82 µM | TGI (LOX IMVI): 2.13 µM | CC50 (LOX IMVI; [3]): 4.86 µM | GI50 (SK-MEL-5): 1.58 µM | TGI (SK-MEL-5): 2.92 µM | CC50 (SK-MEL-5; [3]): 5.41 µM | GI50 (Malme-3M): 1.66 µM | TGI (Malme-3M): 3.15 µM | CC50 (Malme-3M; [3]): 5.96 µM | GI50 (BT-549): 1.63 µM | LC50 (BT-549): 6.01 µM | TGI (BT-549): 3.13 µM

N#Cc1ccc(-c2nc3ccc4c(c3[nH]2)C(=O)c2ccccc2C4=O)cc1
growth at 10 µM (IGROV-1 [1]): 66.3% | growth at 10 µM (RXF 393): 117%
